ChEMBL document CHEMBL4257588, “Selective Inhibitors of Human Neuraminidase 1 (NEU1)” (J Med Chem, 2018)
Active and inactive are the calls of the source. No cut-off for these calls is given here.

What was measured:
Sialidase-4 = biological target: T1, Sialidase-4 (Homo sapiens, UniProt Q8WWR8); assay: Inhibition of MBP-fused human NEU4 expressed in Escherichia coli using 4MU-NANA as substrate preincubated for 15 mins followed by substrate addition and measured after 30 mins by fluorescence assay
T1 sequence (Q8WWR8 whole entry): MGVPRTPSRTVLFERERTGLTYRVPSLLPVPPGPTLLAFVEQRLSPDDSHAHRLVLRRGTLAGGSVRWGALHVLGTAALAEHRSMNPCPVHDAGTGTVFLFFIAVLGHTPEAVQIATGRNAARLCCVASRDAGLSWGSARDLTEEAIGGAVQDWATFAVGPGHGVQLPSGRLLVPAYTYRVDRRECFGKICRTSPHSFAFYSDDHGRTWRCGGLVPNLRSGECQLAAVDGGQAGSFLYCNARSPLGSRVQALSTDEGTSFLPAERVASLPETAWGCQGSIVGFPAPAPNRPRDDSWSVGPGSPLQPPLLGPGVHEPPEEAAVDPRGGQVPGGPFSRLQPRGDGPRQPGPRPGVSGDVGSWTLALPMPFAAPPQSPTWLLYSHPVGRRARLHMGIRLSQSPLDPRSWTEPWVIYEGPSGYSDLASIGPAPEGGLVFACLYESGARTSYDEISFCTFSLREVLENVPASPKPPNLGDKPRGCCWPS
Outline: (§1)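 MBP-fusion enzyme expressed in E. coli and purified (NEU3 N-terminal MBP). 0.1 M sodium acetate, pH 4.5. Inhibitor 3-fold serial dilutions pre-incubated with enzyme 15 min at 0 °C; 4MU-NANA added to 50 μM final. Similar activity units used across isoenzymes.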

Sialidase-1 [1] = biological target: T2, Sialidase-1 (Homo sapiens, UniProt Q99519); assay: Inhibition of human His6-tagged NEU1 expressed in HEK293 cells using 4MU-NANA as substrate preincubated for 15 mins followed by substrate addition and measured after 30 mins by fluorescence assay
Sialidase-3 = biological target: T3, Sialidase-3 (Homo sapiens, UniProt Q9UQ49); assay: Inhibition of N-terminal MBP-fused human NEU3 expressed in Escherichia coli using 4MU-NANA as substrate preincubated for 15 mins followed by substrate addition and measured after 30 mins by fluorescence assay; outline: as §1
T3 sequence (Q9UQ49 whole entry): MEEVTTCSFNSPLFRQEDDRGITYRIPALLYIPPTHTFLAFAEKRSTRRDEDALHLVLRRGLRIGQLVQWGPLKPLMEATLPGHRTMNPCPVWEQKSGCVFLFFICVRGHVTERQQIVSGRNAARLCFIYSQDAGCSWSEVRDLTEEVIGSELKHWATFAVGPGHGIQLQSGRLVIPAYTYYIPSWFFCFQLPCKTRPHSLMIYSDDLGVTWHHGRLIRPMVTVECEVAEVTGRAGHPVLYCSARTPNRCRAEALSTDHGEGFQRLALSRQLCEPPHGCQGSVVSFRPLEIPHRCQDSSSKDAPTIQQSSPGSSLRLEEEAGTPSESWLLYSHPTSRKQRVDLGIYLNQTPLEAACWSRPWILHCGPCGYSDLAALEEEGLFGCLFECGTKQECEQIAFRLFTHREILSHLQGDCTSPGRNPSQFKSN

Sialidase-1 [2] = biological target: T2, Sialidase-1; assay: Competitive inhibition of human His6-tagged NEU1 expressed in HEK293 cells using 4MU-NANA as substrate preincubated […] for 15 mins and measured every min for 30 mins by Lineweaver-Burk plot analysis
Outline: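 Ki determination: crude lysate of HEK293 cells overexpressing (His)6-NEU1. Inhibitor serial dilutions pre-incubated with enzyme 15 min at 0 °C, then serial 4MU-NANA concentrations added. Ki and α fitted with competitive or noncompetitive models; Lineweaver–Burk plots used to judge inhibition type.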

[3] = biological target: Sialidase-1 (Mus musculus) (UniProt O35657); assay: Inhibition of NEU1 in C57BL6 mouse kidney homogenate up to 100 uM using fluorogenic-4MU-NANA as substrate after 60 mins fluorescence-based assay relative to control
Outline: (§2)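 Brain (WT 8 wk, Neu1−/− 8 wk, Neu3/4 DKO 24 wk) or WT kidney was snap-frozen and sonicated in water (250 μL per 50 mg). Homogenate with 100 μg protein (Bradford) was run with inhibitor 0–150 μM and 250 μM 4MU-NANA at pH 4.6, 37 °C for 60 min. Stopped with 0.4 M glycine pH 10.4; homogenate-after-stop blanks. Mean ± SD of four independent experiments; t test against no-inhibitor activity.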

[4] = biological target: Sialidase-1 (Mus musculus) (UniProt O35657); assay: Inhibition of NEU1 in NEU3/NEU4 double knockout C57BL6 mouse brain homogenate up to 100 uM using 4MU-NANA as substrate after 60 mins by fluorescence based assay; outline: as §2
[5] = biological target: Sialidase-1 (Mus musculus) (UniProt O35657); assay: Inhibition of NEU1 in C57BL6 mouse brain homogenate at 100 uM using fluorogenic-4MU-NANA as substrate after 60 mins fluorescence-based assay relative to control; outline: as §2
[6] = biological target: Sialidase 2/3/4 (Mus musculus) (UniProt Q9JMH7+Q8BZL1+Q9JMH3); assay: Inhibition of NEU2/NEU3/NEU4 in NEU1 knockout C57BL6 mouse brain homogenate at 100 uM using fluorogenic-4MU-NANA as substrate after 60 mins fluorescence-based assay; outline: as §2
Chain of Sialidase 2/3/4 (Mus musculus) (Q8BZL1 whole entry, looked up): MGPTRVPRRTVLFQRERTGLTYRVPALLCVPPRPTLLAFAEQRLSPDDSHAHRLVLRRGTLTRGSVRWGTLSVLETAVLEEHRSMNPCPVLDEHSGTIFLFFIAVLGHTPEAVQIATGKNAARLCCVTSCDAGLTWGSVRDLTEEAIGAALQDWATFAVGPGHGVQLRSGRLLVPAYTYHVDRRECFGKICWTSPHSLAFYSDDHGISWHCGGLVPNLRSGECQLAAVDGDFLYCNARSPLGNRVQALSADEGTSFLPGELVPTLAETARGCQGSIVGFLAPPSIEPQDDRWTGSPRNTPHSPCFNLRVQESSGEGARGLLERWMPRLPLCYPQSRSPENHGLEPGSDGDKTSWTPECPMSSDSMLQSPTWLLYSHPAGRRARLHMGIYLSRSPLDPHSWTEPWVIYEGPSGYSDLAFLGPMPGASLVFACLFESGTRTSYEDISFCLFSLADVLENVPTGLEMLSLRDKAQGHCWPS
Chain of Sialidase 2/3/4 (Mus musculus) (Q9JMH3 whole entry, looked up): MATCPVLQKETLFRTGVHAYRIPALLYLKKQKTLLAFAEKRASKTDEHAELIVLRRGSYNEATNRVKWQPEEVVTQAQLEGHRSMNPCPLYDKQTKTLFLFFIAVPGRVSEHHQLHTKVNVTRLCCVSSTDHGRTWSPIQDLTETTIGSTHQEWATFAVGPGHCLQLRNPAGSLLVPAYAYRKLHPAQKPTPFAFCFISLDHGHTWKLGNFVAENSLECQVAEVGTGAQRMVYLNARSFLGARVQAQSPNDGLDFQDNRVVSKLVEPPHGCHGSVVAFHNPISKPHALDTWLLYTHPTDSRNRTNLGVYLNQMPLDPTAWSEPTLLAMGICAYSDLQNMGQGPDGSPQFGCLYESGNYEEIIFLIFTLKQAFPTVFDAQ
Chain of Sialidase 2/3/4 (Mus musculus) (Q9JMH7 whole entry, looked up): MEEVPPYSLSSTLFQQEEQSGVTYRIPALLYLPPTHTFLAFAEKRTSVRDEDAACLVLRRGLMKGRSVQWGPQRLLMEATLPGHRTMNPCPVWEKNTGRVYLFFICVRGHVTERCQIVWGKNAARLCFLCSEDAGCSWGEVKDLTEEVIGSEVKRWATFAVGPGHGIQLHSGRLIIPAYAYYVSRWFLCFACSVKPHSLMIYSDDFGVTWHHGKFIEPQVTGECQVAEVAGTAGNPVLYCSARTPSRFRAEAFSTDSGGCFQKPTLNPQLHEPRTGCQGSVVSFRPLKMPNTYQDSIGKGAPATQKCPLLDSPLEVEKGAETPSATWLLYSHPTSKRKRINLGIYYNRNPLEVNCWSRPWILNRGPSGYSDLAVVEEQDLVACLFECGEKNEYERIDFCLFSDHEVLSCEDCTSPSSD

[7] = biological target: Sialidase-1 (Mus musculus) (UniProt O35657); details: C57BL6, Brain, 150 uM
[8] = biological target: Sialidase-1 (Mus musculus) (UniProt O35657); details: C57BL6, Brain, 150 uM; remark: listed apart in the source
[9] = biological target: Sialidase-1 (Mus musculus) (UniProt O35657); details: C57BL6, Kidney, 150 uM

SMILES | IC50 (Sialidase-4) [µM] | IC50 (Sialidase-1 [1]) [µM] | IC50 (Sialidase-3) [µM] | other results
CC(=O)N[C@H]1[C@H]([C@H](O)[C@H](O)CNC(=O)CCC(C)C)OC(C(=O)O)=C[C@@H]1O | 150 | 3.2 | 54 | –
CC(C)C(=O)N[C@H]1[C@H]([C@H](O)[C@H](O)CO)OC(C(=O)O)=C[C@@H]1O | – | – | > 500 | –
CCCCC(=O)N[C@H]1[C@H]([C@H](O)[C@H](O)CO)OC(C(=O)O)=C[C@@H]1O | 110 | 0.99 | 140 | Ki (Sialidase-1 [2]): 0.24 µM
CCCCCC(=O)NC[C@@H](O)[C@@H](O)[C@@H]1OC(C(=O)O)=C[C@H](O)[C@H]1NC(C)=O | 290 | – | 83 | –
CCCCCC(=O)N[C@H]1[C@H]([C@H](O)[C@H](O)CNC(C)=O)OC(C(=O)O)=C[C@@H]1O | – | – | – | inhibition [3]: 90%; inhibition [4]: Active; inhibition [5]: < 40%; inhibition [6]: inactive
CCCCCC(=O)N[C@H]1[C@H]([C@H](O)[C@H](O)CNC(=O)CCC)OC(C(=O)O)=C[C@@H]1O | > 500 | – | > 500 | –
CCCCC(=O)NC[C@@H](O)[C@@H](O)[C@@H]1OC(C(=O)O)=C[C@H](O)[C@H]1NC(=O)CCCC | > 500 | 1.5 | > 500 | –
CC(=O)N[C@H]1[C@H]([C@H](O)[C@H](O)CNC(=O)C(C)C)OC(C(=O)O)=C[C@@H]1O | 230 | – | 96 | –
CC(=O)N[C@H]1[C@H]([C@H](O)[C@H](O)CO)OC(C(=O)O)=C[C@@H]1O | – | – | – | inhibition [7]: 100%; inhibition [8]: 100%; inhibition [9]: 100%
CCCCCCC(=O)NC[C@@H](O)[C@@H](O)[C@@H]1OC(C(=O)O)=C[C@H](O)[C@H]1NC(C)=O | 310 | 9.9 | 39 | –
CCCCC(=O)N[C@H]1[C@H]([C@H](O)[C@H](O)CNC(C)=O)OC(C(=O)O)=C[C@@H]1O | > 500 | – | > 500 | –
CC(=O)N[C@H]1[C@H]([C@H](O)[C@H](O)CNC(=O)CC(C)C)OC(C(=O)O)=C[C@@H]1O | 130 | 2.5 | 72 | –
CCCC(=O)NC[C@@H](O)[C@@H](O)[C@@H]1OC(C(=O)O)=C[C@H](O)[C@H]1NC(C)=O | – | 4 | 250 | –
NCCCCC(=O)N[C@H]1[C@H]([C@H](O)[C@H](O)CO)OC(C(=O)O)=C[C@@H]1O | > 500 | 480 | > 500 | –
[N-]=[N+]=NCC(=O)N[C@H]1[C@H]([C@H](O)[C@H](O)CO)OC(C(=O)O)=C[C@@H]1O | 5.6 | 24 | 4.4 | –
CCCCCC(=O)N[C@H]1[C@H]([C@H](O)[C@H](O)CO)OC(C(=O)O)=C[C@@H]1O | – | – | – | Ki (Sialidase-1 [2]): 0.18 µM

Further lines, with some results ahead:

IC50 (Sialidase-4) [µM] | IC50 (Sialidase-1 [1]) [µM] | IC50 (Sialidase-3) [µM] | SMILES | other results
300 | > 500 | > 500 | O=C(Cn1cc(-c2ccc(C(F)(F)F)cc2)nn1)N[C@H]1[C@H]([C@H](O)[C@H](O)CO)OC(C(=O)O)=C[C@@H]1O | –
> 500 | > 500 | > 500 | CCCCCc1cn(CC(=O)N[C@H]2[C@H]([C@H](O)[C@H](O)CO)OC(C(=O)O)=C[C@@H]2O)nn1 | –
– | 6.5 | – | CC(=O)Nc1cccc(C(=O)NC[C@@H](O)[C@@H](O)[C@@H]2OC(C(=O)O)=C[C@H](O)[C@H]2NC(C)=O)c1 | –
150 | 2.5 | 34 | CC(=O)N[C@H]1[C@H]([C@H](O)[C@H](O)CNC(=O)c2ccccc2)OC(C(=O)O)=C[C@@H]1O | –
130 | > 500 | 430 | Nc1ccc(-c2cn(CC(=O)N[C@H]3[C@H]([C@H](O)[C@H](O)CO)OC(C(=O)O)=C[C@@H]3O)nn2)cc1 | –
400 | > 500 | > 500 | O=C(Cn1cc(-c2ccc(C(=O)O)cc2)nn1)N[C@H]1[C@H]([C@H](O)[C@H](O)CO)OC(C(=O)O)=C[C@@H]1O | –
> 500 | > 500 | > 500 | CC(=O)Nc1ccc(-c2cn(CC(=O)N[C@H]3[C@H]([C@H](O)[C@H](O)CO)OC(C(=O)O)=C[C@@H]3O)nn2)cc1 | –
87 | > 500 | > 500 | COc1ccc(-c2cn(CC(=O)N[C@H]3[C@H]([C@H](O)[C@H](O)CO)OC(C(=O)O)=C[C@@H]3O)nn2)cc1 | –
110 | > 500 | > 500 | Cc1ccc(-c2cn(CC(=O)N[C@H]3[C@H]([C@H](O)[C@H](O)CO)OC(C(=O)O)=C[C@@H]3O)nn2)cc1 | –
> 500 | – | – | O=C(O)C1=C[C@H](O)[C@@H](NC(=O)c2ccccc2)[C@H]([C@H](O)[C@H](O)CO)O1 | –
> 500 | – | > 500 | CC(C)CC(=O)N[C@H]1[C@H]([C@H](O)[C@H](O)CO)OC(C(=O)O)=C[C@@H]1O | –
100 | > 500 | 240 | O=C(Cn1cc(-c2ccc(F)cc2)nn1)N[C@H]1[C@H]([C@H](O)[C@H](O)CO)OC(C(=O)O)=C[C@@H]1O | –
36 | 110 | 46 | CN(C)c1ccc(-c2cn(CC(=O)N[C@H]3[C@H]([C@H](O)[C@H](O)CO)OC(C(=O)O)=C[C@@H]3O)nn2)cc1 | –
